Results from ChEMBL document CHEMBL1152321, “Recent advances in the chemistry and biology of new generation taxoids” (J Nat Prod, 2009).
The source made the active and inactive calls. The calls are words filed in the database; no cut-off is given here.

Assays:
[1] = Cytotoxicity against P-glycoprotein deficient wild type human LCC-6 cells after 72 hrs; format: functional, cell-based; conditions: LCC-6, 72 h
[2] = Cytotoxicity against human LCC-6 cells expressing P-glycoprotein after 72 hrs; format: functional, cell-based; conditions: LCC-6, 72 h
MCF7 [3] = assay: Cytotoxicity against P-glycoprotein deficient wild type human MCF7 cells after 72 hrs; format: functional, cell-based; conditions: MCF7, 72 h
[4] = Cytotoxicity against multidrug-resistant human NCI/ADR cells after 72 hrs; format: functional, cell-based; conditions: NCI/ADR-RES
HT-29 = assay: Cytotoxicity against human HT-29 cells after 72 hrs; format: functional, cell-based; conditions: HT-29, 72 h
A2780 [5] = assay: Cytotoxicity against human wild type A2780 cells after 72 hrs; format: functional, cell-based; conditions: A2780, 72 h
PANC-1 = assay: Cytotoxicity against human PANC1 cells expressing mdr1, mrp1, mrp2, lrp genes after 72 hrs; format: functional, cell-based; conditions: PANC-1, 72 h
DLD-1 [6] = assay: Antitumor activity against human DLD1 cells expressing P-glycoprotein xenografted in SCID mouse assessed as tumor growth delay at 20 mg/kg, iv administered on day 5, 8, 11 post tumor implantation; format: functional
In short: (§1)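 SCID mice carrying subcutaneous Pgp+ DLD-1 human colon tumours were dosed i.v. q3d×3 on days 5, 8 and 11 after implant, in Tween/EtOH vehicle, with vehicle and untreated control groups. Growth delay was compared with controls by Cox-Mantel test. Cures were mice with no palpable tumour on day 167. Toxicity was counted as death or more than 20% body-weight loss.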

Mus musculus = assay: Toxicity in SCID mouse xenografted with human DLD1 cells assessed as decrease in body weight at 20 mg/kg, iv administered on day 5, 8, 11 post tumor implantation; format: organism-based, DLD-1; design: dose 20 mg/kg, route intravenous; conditions: in vivo
DLD-1 [7] = assay: Antitumor activity against human DLD1 cells expressing P-glycoprotein xenografted in SCID mouse assessed as no palpable tumors at 20 mg/kg, iv administered on day 5, 8, 11 post tumor implantation measured on day 167; format: functional, organism-based; design: dose 20 mg/kg; in short: as §1
NCI-H460 = assay: Cytotoxicity against human H460 cells after 72 hrs; format: functional, cell-based; conditions: NCI-H460, 72 h
A2780 [8] = assay: Cytotoxicity against human cisplatin-resistant A2780 cells after 72 hrs; format: functional, cell-based; conditions: A2780, 72 h
A2780 [9] = assay: Cytotoxicity against human topotecan-resistant A2780 cells after 72 hrs; format: functional, cell-based; conditions: A2780, 72 h
[10] = Cytotoxicity against human paclitaxel and cyclosporine-resistant A2780TC3 cells overexpressing class 3 beta-tubulin after 72 hrs; format: functional, cell-based; conditions: A2780TC3, 72 h
[11] = Induction of tubulin polymerization at 10 uM in absence of GTP
[12] = Induction of tubulin polymerization at 10 uM in presence of Ca2+
MCF7 [13] = assay: Cytotoxicity against human MCF7 cells expressing P-glycoprotein after 72 hrs; format: functional, cell-based; conditions: MCF7, 72 h
MCF7 [14] = assay: Resistance factor, ratio of IC50 for human MCF7 cells expressing P-glycoprotein to IC50 for P-glycoprotein deficient wild type human MCF7 cells; format: functional
[15] = Cytotoxicity against human A2780/ADR cells after 72 hrs; format: functional, cell-based
[16] = Cytotoxicity against human paclitaxel and cyclosporine-resistant A2780TC1 cells overexpressing class 3 beta-tubulin after 72 hrs; format: functional, cell-based; conditions: A2780TC1, 72 h
[17] = Activity ratio of compound IC50 to paclitaxel IC50 for paclitaxel and cyclosporine-resistant human A2780TC3 cells overexpressing class 3 beta-tubulin; format: functional
A2780 [18] = assay: Resistance factor, ratio of IC50 for paclitaxel and cyclosporine-resistant human A2780TC3 cells overexpressing class 3 beta-tubulin to IC50 for wild type human A2780 cells; format: functional
[19] = Resistance factor, ratio of IC50 for human LCC-6 cells expressing P-glycoprotein to IC50 for P-glycoprotein deficient wild type human LCC-6 cells; format: functional; design: reference not given here
MCF7 [20] = assay: Resistance factor, ratio of IC50 for P-glycoprotein deficient wild type human MCF7 cells to IC50 for multidrug-resistant human NCI/ADR cells; format: functional

Compound | IC50 [1] [nM] | IC50 [2] [nM] | IC50 (MCF7 [3]) [nM] | IC50 [4] [nM] | IC50 (HT-29) [nM] | IC50 (A2780 [5]) [nM] | IC50 (PANC-1) [nM] | further results
CC(=O)O[C@H]1C(=O)[C@@]2(C)[C@H]([C@H](OC(=O)c3ccccc3)[C@]3(O)[C@H]4OC/C=C/Cc5ccccc5C(=O)N[C@@H](c5ccccc5)[C@@H](O)C(=O)O[C@@H]4C(C)=C1C3(C)C)[C@]1(OC(C)=O)CO[C@@H]1C[C@@H]2O | 12.2 | 300 | 12.3 | 592 | 29.2 | 114 | – | –
CC(=O)O[C@H]1C(=O)[C@@]2(C)[C@H]([C@H](OC(=O)c3ccccc3)[C@]3(O)[C@H]4OC/C=C\OCc5ccccc5C(=O)N[C@@H](c5ccccc5)[C@@H](O)C(=O)O[C@@H]4C(C)=C1C3(C)C)[C@]1(OC(C)=O)CO[C@@H]1C[C@@H]2O | 348 | 1920 | 196 | 1140 | 62 | 198 | – | –
CC(=O)O[C@H]1C(=O)[C@@]2(C)[C@H]([C@H](OC(=O)c3ccccc3)[C@]3(O)C[C@H](OC(=O)[C@H](O)[C@@H](NC(=O)c4ccccc4)c4ccccc4)C(C)=C1C3(C)C)[C@]1(OC(C)=O)CO[C@@H]1C[C@@H]2O [PACLITAXEL] | 2.45 | 110 | – | – | – | 1.7 | 25.7 | Activity (DLD-1 [6]): 8 days; Activity (Mus musculus): Non-toxic; Activity (DLD-1 [7]): inactive; IC50 (NCI-H460): 4.9 nM; IC50 (A2780 [8]): 2.2 nM; IC50 (A2780 [9]): 7.2 nM; IC50 [10]: 17800 nM
CC(=O)O[C@H]1C(=O)[C@@]2(C)[C@H]([C@H](OC(=O)c3ccccc3)[C@]3(O)[C@H]4OCC/C=C/c5ccccc5C(=O)N[C@@H](c5ccccc5)[C@@H](O)C(=O)O[C@@H]4C(C)=C1C3(C)C)[C@]1(OC(C)=O)CO[C@@H]1C[C@@H]2O | 2.09 | 129 | 3.49 | 183 | 17 | 31 | – | inhibition [11]: Active; inhibition [12]: Active
CC(=O)O[C@H]1C(=O)[C@@]2(C)[C@H]([C@H](OC(=O)c3ccccc3)[C@]3(O)[C@H]4OC/C=C/OCc5ccccc5C(=O)N[C@@H](c5ccccc5)[C@@H](O)C(=O)O[C@@H]4C(C)=C1C3(C)C)[C@]1(OC(C)=O)CO[C@@H]1C[C@@H]2O | 2070 | 2280 | 1650 | 10000 | 523 | 1480 | – | –
CC(=O)O[C@@]12CO[C@@H]1C[C@H](O)[C@@]1(C)C(=O)[C@H](OC(=O)N(C)C)C3=C(C)[C@@H](OC(=O)[C@H](O)[C@H](C=C(F)F)NC(=O)OC(C)(C)C)C[C@@](O)([C@@H](OC(=O)c4ccccc4)[C@H]21)C3(C)C | – | – | 0.13 | – | 0.46 | – | 1.58 | IC50 (MCF7 [13]): 4.3 nM; Ratio (MCF7 [14]): 33
CC(=O)O[C@@]1([C@@H]2/C(C)=C(/O)C(=O)C3=C(C)[C@@H](OC(=O)[C@H](O)[C@H](CC(C)C)NC(=O)OC(C)(C)C)C[C@@](O)([C@H]2OC(=O)c2cccc(F)c2)C3(C)C)CO[C@H]1CCO | – | – | – | – | – | 11.1 | – | IC50 (A2780 [8]): 11.8 nM; IC50 (A2780 [9]): 12.8 nM; IC50 [15]: 3730 nM; IC50 [16]: 1500 nM; IC50 [10]: 460 nM; Ratio IC50 [17]: 39; Ratio IC50 (A2780 [18]): 41
CC(=O)O[C@H]1C(=O)[C@@]2(C)[C@H]([C@H](OC(=O)c3ccccc3)[C@]3(O)C[C@H](OC(=O)[C@H](O)[C@H](C=C(F)F)NC(=O)OC(C)(C)C)C(C)=C1C3(C)C)[C@]1(OC(C)=O)CO[C@@H]1C[C@@H]2O | – | – | 0.099 | – | 0.41 | – | 1.19 | IC50 (MCF7 [13]): 0.95 nM; Ratio (MCF7 [14]): 9.6
CC(=O)O[C@@]1([C@@H]2/C(C)=C(/O)C(=O)C3=C(C)[C@@H](OC(=O)[C@H](O)[C@H](C=C(C)C)NC(=O)OC(C)(C)C)C[C@@](O)([C@H]2OC(=O)c2cccc(F)c2)C3(C)C)CO[C@@H]1CCO | – | – | – | – | – | 6.1 | – | IC50 (A2780 [8]): 4.9 nM; IC50 (A2780 [9]): 6.9 nM; IC50 [15]: 2220 nM; IC50 [16]: 4450 nM; IC50 [10]: 745 nM
CC(=O)O[C@H]1C(=O)[C@@]2(C)[C@H]([C@H](OC(=O)c3ccccc3)[C@]3(O)[C@H]4OC/C=C/Cc5ccccc5C(=O)N[C@@H](C=C(C)C)[C@@H](O)C(=O)O[C@@H]4C(C)=C1C3(C)C)[C@]1(OC(C)=O)CO[C@@H]1C[C@@H]2O | 130 | 618 | 398 | 1000 | – | – | – | –
CCC(=O)O[C@H]1C(=O)[C@@]2(C)[C@H]([C@H](OC(=O)c3ccccc3)[C@]3(O)C[C@H](OC(=O)[C@H](O)[C@H](C=C(F)F)NC(=O)OC(C)(C)C)C(C)=C1C3(C)C)[C@]1(OC(C)=O)CO[C@@H]1C[C@@H]2O | – | – | 0.12 | – | 0.34 | – | 0.65 | IC50 (MCF7 [13]): 1.2 nM; Ratio (MCF7 [14]): 10
CCC(=O)O[C@H]1C(=O)[C@@]2(C)[C@H]([C@H](OC(=O)c3cccc(OC)c3)[C@]3(O)C[C@H](OC(=O)[C@H](O)[C@H](C=C(C)C)NC(=O)C4CCC4)C(C)=C1C3(C)C)[C@]1(OC(C)=O)CO[C@@H]1C[C@@H]2O | 1.6 | – | – | – | – | – | – | Ratio [19]: 9.4; Ratio (MCF7 [20]): 11
CCC(=O)O[C@H]1C(=O)[C@@]2(C)[C@H]([C@H](OC(=O)c3ccccc3)[C@]3(O)C[C@H](OC(=O)[C@H](O)[C@H](C=C(C)C)NC(=O)OC4CCCCC4)C(C)=C1C3(C)C)[C@]1(OC(C)=O)CO[C@@H]1C[C@@H]2O | 1.2 | – | – | – | – | – | – | Ratio [19]: 13; Ratio (MCF7 [20]): 6.4
CC(=O)O[C@@]12CO[C@@H]1C[C@H](O)[C@@]1(C)C(=O)[C@H](OC(=O)C3CC3)C3=C(C)[C@@H](OC(=O)[C@H](O)[C@H](C=C(F)F)NC(=O)OC(C)(C)C)C[C@@](O)([C@@H](OC(=O)c4ccccc4)[C@H]21)C3(C)C | – | – | 0.12 | – | 0.85 | – | 5.85 | IC50 (MCF7 [13]): 6 nM; Ratio (MCF7 [14]): 50
CC(=O)O[C@@]1(C2/C(C)=C(/O)C(=O)C3=C(C)[C@@H](OC(=O)[C@H](O)[C@H](CC(C)C)NC(=O)OC(C)(C)C)C[C@@](O)([C@H]2OC(=O)c2ccccc2)C3(C)C)CO[C@@H]1CCO (some centres undefined) | – | – | – | – | – | 17.4 | – | IC50 (A2780 [8]): 16.8 nM; IC50 (A2780 [9]): 27.5 nM; IC50 [15]: 2620 nM; IC50 [16]: 2060 nM; IC50 [10]: 2240 nM; Ratio IC50 [17]: 8; Ratio IC50 (A2780 [18]): 129
